Data as given in ChEMBL document CHEMBL3769383, “Cefsulodin Inspired Potent and Selective Inhibitors of mPTPB, a Virulent Phosphatase from Mycobacterium tuberculosis” (ACS Med Chem Lett, 2015).
Activity calls are given as the source filed them.

Tests used:
[1] = Inhibition of Mycobacterium tuberculosis PTPB expressed in Escherichia coli BL21/DE3 cells using pNPP as substrate after 5 mins by spectrophotometry
BL21-DE3 = assay: Inhibition of Mycobacterium tuberculosis PTPB expressed in Escherichia coli BL21/DE3 cells using pNPP as substrate at 200 uM after 5 mins by spectrophotometry
Outline: (§1)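 Single-point screen: the test compound is present at 200 μM in the assay (a compound concentration, not a substrate level). The read-out is phosphatase-catalysed hydrolysis of para-nitrophenyl phosphate.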

[2] = biological target: Receptor-type tyrosine-protein phosphatase F (Homo sapiens) (UniProt P10586); assay: Inhibition of LAR (unknown origin) using pNPP as substrate at 200 uM after 5 mins by spectrophotometry; outline: as §1
[3] = Selectivity ratio of IC50 for PTPsigma (unknown origin) to IC50 for Mycobacterium tuberculosis PTPB
Outline: (§2)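 Each phosphatase in the 25-enzyme panel was tested for inhibition at 200 μM compound. The mPTPB IC50 was determined against mPTPB-catalysed hydrolysis of para-nitrophenyl phosphate. The ratio is the panel-enzyme IC50 divided by the mPTPB IC50.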

[4] = biological target: Tyrosine-protein phosphatase non-receptor type 2 (Homo sapiens) (UniProt P17706); assay: Inhibition of TC-PTP (unknown origin) using pNPP as substrate at 200 uM after 5 mins by spectrophotometry; outline: as §1
[5] = Selectivity ratio of IC50 for TC-PTP (unknown origin) to IC50 for Mycobacterium tuberculosis PTPB; outline: as §2
[6] = Selectivity ratio of IC50 for FAP1 (unknown origin) to IC50 for Mycobacterium tuberculosis PTPB
[7] = Selectivity ratio of IC50 for Laforin (unknown origin) to IC50 for Mycobacterium tuberculosis PTPB
[8] = biological target: Dual specificity protein phosphatase 3 (Homo sapiens) (UniProt P51452); assay: Inhibition of VHR (unknown origin) using pNPP as substrate at 200 uM after 5 mins by spectrophotometry; outline: as §1
Laforin (Homo sapiens) = Laforin (Homo sapiens) (UniProt O95278); assay: Inhibition of Laforin (unknown origin) using pNPP as substrate at 200 uM after 5 mins by spectrophotometry; outline: as §1
[9] = biological target: Tyrosine-protein phosphatase non-receptor type 13 (Homo sapiens) (UniProt Q12923); assay: Inhibition of FAP1 (unknown origin) expressed in Escherichia coli using pNPP as substrate at 200 uM after 5 mins by spectrophotometry; outline: as §1
[10] = biological target: Dual specificity protein phosphatase CDC14A (Homo sapiens) (UniProt Q9UNH5); assay: Inhibition of CDC14A (unknown origin) using pNPP as substrate at 200 uM after 5 mins by spectrophotometry; outline: as §1
[11] = biological target: Tyrosine-protein phosphatase non-receptor type 22 (Homo sapiens) (UniProt Q9Y2R2); assay: Inhibition of LYP (unknown origin) expressed in Escherichia coli using pNPP as substrate at 200 uM after 5 mins by spectrophotometry; outline: as §1
[12] = Selectivity ratio of IC50 for VHR (unknown origin) to IC50 for Mycobacterium tuberculosis PTPB; outline: as §2
[13] = biological target: Low molecular weight protein-tyrosine phosphatase A (Mycobacterium tuberculosis) (UniProt P9WIA1); assay: Inhibition of Mycobacterium tuberculosis PTPA expressed in Escherichia coli using pNPP as substrate at 200 uM after 5 mins by spectrophotometry; outline: as §1
[14] = Selectivity ratio of IC50 for SHP2 (unknown origin) to IC50 for Mycobacterium tuberculosis PTPB; outline: as §2
[15] = biological target: Tyrosine-protein phosphatase non-receptor type 9 (Homo sapiens) (UniProt P43378); assay: Inhibition of Meg2 (unknown origin) using pNPP as substrate at 200 uM after 5 mins by spectrophotometry; outline: as §1
[16] = biological target: Receptor-type tyrosine-protein phosphatase C (Homo sapiens) (UniProt P08575); assay: Inhibition of CD45 (unknown origin) expressed in Escherichia coli using pNPP as substrate at 200 uM after 5 mins by spectrophotometry; outline: as §1
[17] = biological target: Receptor-type tyrosine-protein phosphatase mu (Homo sapiens) (UniProt P28827); assay: Inhibition of PTPmu (unknown origin) using pNPP as substrate at 200 uM after 5 mins by spectrophotometry; outline: as §1
[18] = biological target: Tyrosine-protein phosphatase non-receptor type 7 (Homo sapiens) (UniProt P35236); assay: Inhibition of HePTP (unknown origin) expressed in Escherichia coli using pNPP as substrate at 200 uM after 5 mins by spectrophotometry; outline: as §1
[19] = Selectivity ratio of IC50 for VHX (unknown origin) to IC50 for Mycobacterium tuberculosis PTPB; outline: as §2
[20] = biological target: Receptor-type tyrosine-protein phosphatase epsilon (Homo sapiens) (UniProt P23469); assay: Inhibition of PTPepsilon (unknown origin) using pNPP as substrate at 200 uM after 5 mins by spectrophotometry; outline: as §1
[21] = biological target: MAP kinase p38 (Mus musculus) (UniProt P47811+O08911+Q9WUI1+Q9Z1B7); assay: Effect on p38 phosphorylation in mouse RAW264.7 cells transfected with empty vector at 10 to 40 nM pre-treated for 1 hrs followed by stimulation with IFNgamma for 1 hr by Western blotting method; format: cell-based
[22] = Selectivity ratio of IC50 for PTPbeta (unknown origin) to IC50 for Mycobacterium tuberculosis PTPB; outline: as §2
[23] = Selectivity ratio of IC50 for PTPalpha (unknown origin) to IC50 for Mycobacterium tuberculosis PTPB; outline: as §2
[24] = biological target: Dual specificity protein phosphatase 10 (Homo sapiens) (UniProt Q9Y6W6); assay: Inhibition of MKP5 (unknown origin) using pNPP as substrate at 200 uM after 5 mins by spectrophotometry; outline: as §1
[25] = Selectivity ratio of IC50 for HePTP (unknown origin) to IC50 for Mycobacterium tuberculosis PTPB
[26] = Selectivity ratio of IC50 for PTPgamma (unknown origin) to IC50 for Mycobacterium tuberculosis PTPB; outline: as §2
[27] = biological target: Receptor-type tyrosine-protein phosphatase gamma (Homo sapiens) (UniProt P23470); assay: Inhibition of PTPgamma (unknown origin) using pNPP as substrate at 200 uM after 5 mins by spectrophotometry; outline: as §1
[28] = biological target: RAC-alpha serine/threonine-protein kinase (Mus musculus) (UniProt P31750); assay: Effect on Akt phosphorylation in mouse RAW264.7 cells transfected with empty vector at 10 to 40 nM pre-treated for 1 hrs followed by stimulation with IFNgamma for 1 hr by Western blotting method; format: cell-based
[29] = biological target: Tyrosine-protein phosphatase non-receptor type 3 (Homo sapiens) (UniProt P26045); assay: Inhibition of PTPH1 (unknown origin) using pNPP as substrate at 200 uM after 5 mins by spectrophotometry; outline: as §1
[30] = Selectivity ratio of IC50 for LMWPTP (unknown origin) to IC50 for Mycobacterium tuberculosis PTPB
[31] = biological target: Mitogen-activated protein kinase 1 and 3 (ERK2 and ERK1) (Mus musculus) (UniProt P63085+Q63844); assay: Effect on ERK1/2 phosphorylation in mouse RAW264.7 cells transfected with empty vector at 10 to 40 nM pre-treated for 1 hrs followed by stimulation with IFNgamma for 1 hr by Western blotting method; format: cell-based
[32] = biological target: Tyrosine-protein phosphatase non-receptor type 1 (Homo sapiens) (UniProt P18031); assay: Inhibition of PTP1B (unknown origin) expressed in Escherichia coli using pNPP as substrate at 200 uM after 5 mins by spectrophotometry; outline: as §1
[33] = Selectivity ratio of IC50 for PTPepsilon (unknown origin) to IC50 for Mycobacterium tuberculosis PTPB; outline: as §2
[34] = Selectivity ratio of IC50 for CD45 (unknown origin) to IC50 for Mycobacterium tuberculosis PTPB
[35] = Reversible competitive inhibition of Mycobacterium tuberculosis PTPB expressed in Escherichia coli BL21/DE3 cells using pNPP as substrate after 5 mins by Lineweaver-Burk plot analysis
[36] = biological target: Receptor-type tyrosine-protein phosphatase beta (Homo sapiens) (UniProt P23467); assay: Inhibition of PTPbeta (unknown origin) using pNPP as substrate at 200 uM after 5 mins by spectrophotometry; outline: as §1
[37] = Selectivity ratio of IC50 for PTPH1 (unknown origin) to IC50 for Mycobacterium tuberculosis PTPB; outline: as §2
[38] = biological target: Tyrosine-protein phosphatase non-receptor type 11 (Homo sapiens) (UniProt Q06124); assay: Inhibition of SHP2 (unknown origin) expressed in Escherichia coli using pNPP as substrate at 200 uM after 5 mins by spectrophotometry; outline: as §1
[39] = biological target: Tyrosine-protein phosphatase non-receptor type 6 (Homo sapiens) (UniProt P29350); assay: Inhibition of SHP1 (unknown origin) expressed in Escherichia coli using pNPP as substrate at 200 uM after 5 mins by spectrophotometry; outline: as §1
[40] = biological target: Dual specificity protein phosphatase 22 (Homo sapiens) (UniProt Q9NRW4); assay: Inhibition of VHX (unknown origin) expressed in Escherichia coli using pNPP as substrate at 200 uM after 5 mins by spectrophotometry; outline: as §1
[41] = Selectivity ratio of IC50 for PP5 (unknown origin) to IC50 for Mycobacterium tuberculosis PTPB
[42] = biological target: Receptor-type tyrosine-protein phosphatase alpha (Homo sapiens) (UniProt P18433); assay: Inhibition of PTPalpha (unknown origin) using pNPP as substrate at 200 uM after 5 mins by spectrophotometry; outline: as §1
[43] = Selectivity ratio of IC50 for Meg2 (unknown origin) to IC50 for Mycobacterium tuberculosis PTPB
[44] = biological target: Receptor-type tyrosine-protein phosphatase S (Homo sapiens) (UniProt Q13332); assay: Inhibition of PTPsigma (unknown origin) using pNPP as substrate at 200 uM after 5 mins by spectrophotometry; outline: as §1
[45] = biological target: Low molecular weight phosphotyrosine protein phosphatase (Homo sapiens) (UniProt P24666); assay: Inhibition of LMWPTP (unknown origin) using pNPP as substrate at 200 uM after 5 mins by spectrophotometry; outline: as §1
RAW264.7 [46] = assay: Inhibition of Mycobacterium tuberculosis PTPB transfected in mouse RAW264.7 cells assessed as increase in p38 phosphorylation pre-treated for 1 hrs followed by stimulation with IFNgamma for 1 hr by Western blotting method; format: cell-based
[47] = Selectivity ratio of IC50 for PTP1B (unknown origin) to IC50 for Mycobacterium tuberculosis PTPB
[48] = Selectivity ratio of IC50 for PTPmu (unknown origin) to IC50 for Mycobacterium tuberculosis PTPB; outline: as §2
[49] = Selectivity ratio of IC50 for CDC14A (unknown origin) to IC50 for Mycobacterium tuberculosis PTPB
[50] = Selectivity ratio of IC50 for MKP5 (unknown origin) to IC50 for Mycobacterium tuberculosis PTPB
RAW264.7 [51] = assay: Inhibition of Mycobacterium tuberculosis PTPB transfected in mouse RAW264.7 cells decrease in Akt phosphorylation pre-treated for 1 hrs followed by stimulation with IFNgamma for 1 hr by Western blotting method; format: cell-based
[52] = Selectivity ratio of IC50 for SHP1 (unknown origin) to IC50 for Mycobacterium tuberculosis PTPB; outline: as §2
RAW264.7 [53] = assay: Inhibition of Mycobacterium tuberculosis PTPB transfected in mouse RAW264.7 cells assessed as increase in ERK1/2 phosphorylation pre-treated for 1 hrs followed by stimulation with IFNgamma for 1 hr by Western blotting method; format: cell-based
[54] = tested on: Mycobacterium tuberculosis; assay: Selectivity ratio of IC50 for Mycobacterium tuberculosis PTPA to IC50 for Mycobacterium tuberculosis PTPB
[55] = Selectivity ratio of IC50 for LAR (unknown origin) to IC50 for Mycobacterium tuberculosis PTPB
[56] = biological target: Serine/threonine-protein phosphatase 5 (Homo sapiens) (UniProt P53041); assay: Inhibition of PP5 (unknown origin) using pNPP as substrate at 200 uM after 5 mins by spectrophotometry; outline: as §1
[57] = Selectivity ratio of IC50 for LYP (unknown origin) to IC50 for Mycobacterium tuberculosis PTPB
[58] = Inhibition of Mycobacterium tuberculosis PTPB

Chain of Tyrosine-protein phosphatase non-receptor type 3 (Homo sapiens) (P26045 whole entry): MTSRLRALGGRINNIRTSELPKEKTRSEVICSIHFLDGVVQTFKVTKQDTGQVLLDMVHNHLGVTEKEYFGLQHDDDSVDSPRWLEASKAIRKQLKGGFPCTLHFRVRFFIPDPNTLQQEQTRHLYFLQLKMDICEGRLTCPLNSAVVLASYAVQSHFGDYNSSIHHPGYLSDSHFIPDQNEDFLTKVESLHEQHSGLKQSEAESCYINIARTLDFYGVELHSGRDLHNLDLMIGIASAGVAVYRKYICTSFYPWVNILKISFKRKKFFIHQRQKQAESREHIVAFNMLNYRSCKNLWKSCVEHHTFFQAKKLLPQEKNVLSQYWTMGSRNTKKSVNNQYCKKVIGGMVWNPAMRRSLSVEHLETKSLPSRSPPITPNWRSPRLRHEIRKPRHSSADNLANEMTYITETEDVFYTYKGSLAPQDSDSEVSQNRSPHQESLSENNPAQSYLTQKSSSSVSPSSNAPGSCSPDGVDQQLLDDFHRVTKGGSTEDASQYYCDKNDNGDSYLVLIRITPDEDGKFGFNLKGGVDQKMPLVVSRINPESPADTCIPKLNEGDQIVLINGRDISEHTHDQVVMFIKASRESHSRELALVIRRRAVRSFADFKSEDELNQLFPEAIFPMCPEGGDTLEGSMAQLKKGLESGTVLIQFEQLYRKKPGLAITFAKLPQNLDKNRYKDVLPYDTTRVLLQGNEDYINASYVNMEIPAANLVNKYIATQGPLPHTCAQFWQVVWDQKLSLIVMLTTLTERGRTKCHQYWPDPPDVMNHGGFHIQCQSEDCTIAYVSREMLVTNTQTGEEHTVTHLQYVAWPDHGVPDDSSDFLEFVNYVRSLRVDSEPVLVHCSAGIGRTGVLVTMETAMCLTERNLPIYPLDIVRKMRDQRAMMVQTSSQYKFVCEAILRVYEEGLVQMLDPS
Chain of Tyrosine-protein phosphatase non-receptor type 13 (Homo sapiens) (Q12923 whole entry): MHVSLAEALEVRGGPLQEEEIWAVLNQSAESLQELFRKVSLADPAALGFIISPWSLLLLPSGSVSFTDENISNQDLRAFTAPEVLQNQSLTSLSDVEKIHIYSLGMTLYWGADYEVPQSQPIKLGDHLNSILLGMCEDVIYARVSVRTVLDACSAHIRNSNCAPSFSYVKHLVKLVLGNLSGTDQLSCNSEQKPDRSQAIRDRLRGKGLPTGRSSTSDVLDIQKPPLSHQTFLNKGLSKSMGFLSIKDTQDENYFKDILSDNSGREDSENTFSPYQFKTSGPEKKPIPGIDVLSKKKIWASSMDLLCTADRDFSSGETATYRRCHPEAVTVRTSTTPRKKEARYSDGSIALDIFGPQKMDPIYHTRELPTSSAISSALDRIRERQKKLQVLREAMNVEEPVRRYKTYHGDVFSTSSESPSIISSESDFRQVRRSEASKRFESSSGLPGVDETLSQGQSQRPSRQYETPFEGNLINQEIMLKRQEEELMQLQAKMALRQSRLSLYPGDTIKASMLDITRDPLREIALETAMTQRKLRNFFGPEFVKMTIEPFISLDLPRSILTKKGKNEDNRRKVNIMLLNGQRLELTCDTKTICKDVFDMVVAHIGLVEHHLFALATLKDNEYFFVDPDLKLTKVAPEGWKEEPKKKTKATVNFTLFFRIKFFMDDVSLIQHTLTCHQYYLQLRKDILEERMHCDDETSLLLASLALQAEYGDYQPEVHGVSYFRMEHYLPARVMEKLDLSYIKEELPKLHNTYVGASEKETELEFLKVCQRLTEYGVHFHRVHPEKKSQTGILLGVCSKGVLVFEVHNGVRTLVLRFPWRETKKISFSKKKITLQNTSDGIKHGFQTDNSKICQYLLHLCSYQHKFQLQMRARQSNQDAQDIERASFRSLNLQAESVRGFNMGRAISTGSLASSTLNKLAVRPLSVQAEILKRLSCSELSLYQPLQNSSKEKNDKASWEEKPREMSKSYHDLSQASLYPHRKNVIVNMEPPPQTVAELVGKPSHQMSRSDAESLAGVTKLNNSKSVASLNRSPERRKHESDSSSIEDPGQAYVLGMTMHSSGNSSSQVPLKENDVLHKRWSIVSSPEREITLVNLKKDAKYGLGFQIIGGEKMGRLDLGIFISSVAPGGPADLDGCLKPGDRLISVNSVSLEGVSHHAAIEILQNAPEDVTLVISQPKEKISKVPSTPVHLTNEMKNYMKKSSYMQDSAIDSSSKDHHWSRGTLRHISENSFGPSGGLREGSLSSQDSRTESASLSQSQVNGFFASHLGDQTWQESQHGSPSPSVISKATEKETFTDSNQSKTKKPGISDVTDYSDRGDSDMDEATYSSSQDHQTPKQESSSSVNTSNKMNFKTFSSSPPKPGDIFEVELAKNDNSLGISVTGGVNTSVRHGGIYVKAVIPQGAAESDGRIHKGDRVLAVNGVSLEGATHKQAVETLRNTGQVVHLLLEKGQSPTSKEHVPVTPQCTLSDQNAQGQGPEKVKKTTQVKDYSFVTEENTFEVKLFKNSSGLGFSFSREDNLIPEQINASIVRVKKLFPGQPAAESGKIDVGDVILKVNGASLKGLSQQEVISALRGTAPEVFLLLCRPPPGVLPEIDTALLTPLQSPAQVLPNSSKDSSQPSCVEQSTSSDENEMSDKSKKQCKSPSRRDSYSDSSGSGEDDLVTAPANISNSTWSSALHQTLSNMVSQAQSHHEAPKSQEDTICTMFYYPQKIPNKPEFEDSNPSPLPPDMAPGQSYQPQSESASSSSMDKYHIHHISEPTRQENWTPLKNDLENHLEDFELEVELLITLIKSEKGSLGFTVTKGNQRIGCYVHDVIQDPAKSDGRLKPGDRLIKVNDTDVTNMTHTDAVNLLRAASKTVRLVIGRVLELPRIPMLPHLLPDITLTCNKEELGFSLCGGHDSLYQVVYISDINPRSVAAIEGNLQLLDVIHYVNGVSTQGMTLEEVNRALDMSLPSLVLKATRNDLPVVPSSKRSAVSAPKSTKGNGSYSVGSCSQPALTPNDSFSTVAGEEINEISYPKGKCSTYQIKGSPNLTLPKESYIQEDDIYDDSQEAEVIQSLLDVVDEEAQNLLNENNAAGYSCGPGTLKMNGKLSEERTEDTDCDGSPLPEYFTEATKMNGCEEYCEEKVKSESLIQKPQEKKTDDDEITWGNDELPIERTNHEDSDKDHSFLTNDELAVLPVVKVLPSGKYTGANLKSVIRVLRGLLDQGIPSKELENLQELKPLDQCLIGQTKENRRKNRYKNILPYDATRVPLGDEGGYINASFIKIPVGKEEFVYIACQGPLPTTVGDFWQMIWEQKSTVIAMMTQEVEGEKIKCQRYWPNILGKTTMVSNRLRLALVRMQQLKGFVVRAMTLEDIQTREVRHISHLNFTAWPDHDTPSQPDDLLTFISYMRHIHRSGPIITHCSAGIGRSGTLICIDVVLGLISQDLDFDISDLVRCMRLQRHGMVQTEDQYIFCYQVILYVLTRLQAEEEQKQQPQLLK
Chain of Dual specificity protein phosphatase CDC14A (Homo sapiens) (Q9UNH5 whole entry): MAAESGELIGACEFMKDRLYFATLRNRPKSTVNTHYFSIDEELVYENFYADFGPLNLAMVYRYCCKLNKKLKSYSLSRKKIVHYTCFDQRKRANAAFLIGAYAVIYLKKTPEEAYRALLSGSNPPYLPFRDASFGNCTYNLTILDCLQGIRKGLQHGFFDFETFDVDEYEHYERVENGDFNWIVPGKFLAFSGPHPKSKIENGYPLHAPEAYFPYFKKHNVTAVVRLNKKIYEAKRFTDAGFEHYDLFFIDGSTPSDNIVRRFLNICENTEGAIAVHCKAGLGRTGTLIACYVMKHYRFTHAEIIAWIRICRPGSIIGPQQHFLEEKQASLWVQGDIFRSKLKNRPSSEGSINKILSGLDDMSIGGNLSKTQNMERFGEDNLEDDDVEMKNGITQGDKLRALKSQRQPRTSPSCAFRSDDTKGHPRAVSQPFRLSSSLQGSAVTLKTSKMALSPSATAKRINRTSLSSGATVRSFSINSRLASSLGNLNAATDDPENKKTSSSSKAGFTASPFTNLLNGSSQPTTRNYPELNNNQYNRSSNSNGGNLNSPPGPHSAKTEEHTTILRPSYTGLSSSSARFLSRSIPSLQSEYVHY
Chain of Low molecular weight protein-tyrosine phosphatase A (Mycobacterium tuberculosis) (P9WIA1 whole entry): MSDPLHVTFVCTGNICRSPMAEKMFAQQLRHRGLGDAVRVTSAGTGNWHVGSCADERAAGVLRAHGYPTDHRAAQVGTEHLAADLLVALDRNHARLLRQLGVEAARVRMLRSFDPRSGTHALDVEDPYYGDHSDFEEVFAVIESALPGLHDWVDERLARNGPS
Chain of RAC-alpha serine/threonine-protein kinase (Mus musculus) (P31750 whole entry): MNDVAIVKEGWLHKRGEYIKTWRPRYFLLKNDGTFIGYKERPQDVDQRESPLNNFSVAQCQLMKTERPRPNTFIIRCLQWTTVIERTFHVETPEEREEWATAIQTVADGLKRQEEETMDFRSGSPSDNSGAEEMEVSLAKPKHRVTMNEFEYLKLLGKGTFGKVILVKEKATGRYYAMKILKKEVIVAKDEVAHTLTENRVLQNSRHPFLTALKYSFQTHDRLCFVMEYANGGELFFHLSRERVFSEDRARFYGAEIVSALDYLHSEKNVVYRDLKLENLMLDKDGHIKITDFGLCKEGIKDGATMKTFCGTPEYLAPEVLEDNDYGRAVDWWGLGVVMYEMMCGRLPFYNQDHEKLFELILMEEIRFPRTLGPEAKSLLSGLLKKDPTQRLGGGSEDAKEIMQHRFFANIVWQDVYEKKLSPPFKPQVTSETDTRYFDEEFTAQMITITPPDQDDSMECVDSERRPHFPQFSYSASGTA
Chain of Low molecular weight phosphotyrosine protein phosphatase (Homo sapiens) (P24666 whole entry): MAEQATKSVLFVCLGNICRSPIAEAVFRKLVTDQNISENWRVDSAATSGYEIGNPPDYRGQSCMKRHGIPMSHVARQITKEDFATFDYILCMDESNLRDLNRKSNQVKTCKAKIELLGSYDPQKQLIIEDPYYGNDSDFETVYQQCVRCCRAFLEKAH
Chain of Dual specificity protein phosphatase 3 (Homo sapiens) (P51452 whole entry, looked up): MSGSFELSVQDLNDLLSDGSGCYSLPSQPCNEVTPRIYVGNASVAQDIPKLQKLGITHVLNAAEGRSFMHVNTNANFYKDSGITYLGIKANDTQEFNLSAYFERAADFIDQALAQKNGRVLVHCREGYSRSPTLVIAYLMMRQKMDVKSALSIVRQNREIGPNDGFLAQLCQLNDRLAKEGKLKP

O=C(Nc1cccc2ccccc12)C(c1ccccc1)S(=O)(=O)O (racemic)
720 nM: IC50 [1]

O=C(NCCc1ccc(Cl)cc1Cl)C(c1ccccc1)S(=O)(=O)O (racemic)
290 nM: IC50 [1]

CC(=O)OCC1=C(C(=O)O)N2C(=O)[C@@H](N)[C@H]2SC1
inactive: inhibition (BL21-DE3)

O=C(C(c1ccccc1)S(=O)(=O)O)N1CCCC2CCCCC21 (racemic)
inactive: inhibition [2] | inhibition [4] | inhibition [8] | inhibition (Laforin (Homo sapiens)) | inhibition [9] | inhibition [10] | inhibition [11] | inhibition [13] | inhibition [15] | inhibition [16] | inhibition [17] | inhibition [18] | inhibition [20] | Activity [21] | inhibition [24] | inhibition [27] | Activity [28] | inhibition [29] | Activity [31] | inhibition [32] | inhibition [36] | inhibition [38] | inhibition [39] | inhibition [40] | inhibition [42] | inhibition [44] | inhibition [45] | inhibition [56]
7.9 nM: Ki [35]
18 nM: IC50 [1]
active: inhibition (RAW264.7 [46]) Dose-dependent effect | inhibition (RAW264.7 [51]) Dose-dependent effect | inhibition (RAW264.7 [53]) Dose-dependent effect
> 10000: Ratio IC50 [3] | Ratio IC50 [5] | Ratio IC50 [6] | Ratio IC50 [7] | Ratio IC50 [12] | Ratio IC50 [14] | Ratio IC50 [19] | Ratio IC50 [22] | Ratio IC50 [23] | Ratio IC50 [25] | Ratio IC50 [26] | Ratio IC50 [30] | Ratio IC50 [33] | Ratio IC50 [34] | Ratio IC50 [37] | Ratio IC50 [41] | Ratio IC50 [43] | Ratio IC50 [47] | Ratio IC50 [48] | Ratio IC50 [49] | Ratio IC50 [50] | Ratio IC50 [52] | Ratio IC50 [54] | Ratio IC50 [55] | Ratio IC50 [57]

O=C(Nc1ccc(-c2ccccc2)cc1)C(c1ccccc1)S(=O)(=O)O (racemic)
196 nM: IC50 [1]

NC(=O)c1cc[n+](CC2=C(C(=O)O)N3C(=O)[C@@H](NC(=O)[C@@H](c4ccccc4)S(=O)(=O)[O-])[C@H]3SC2)cc1 [CEFSULODIN SODIUM]
16000 nM: IC50 [58]
